Legend:
Assay type in all cases: functional
Pseudomonas aeruginosa [1] = experiment: Potentiation of minocycline-induced antibacterial activity against MDR/XDR Pseudomonas aeruginosa isolate PA264-104354 harboring GyrA T83I mutant assessed as fold reduction in minocycline MIC at 7.5 uM incubated for 18 hrs by broth microdilution method
Pseudomonas aeruginosa [2] = experiment: Potentiation of rifampicin-induced antimicrobial activity against MDR/XDR Pseudomonas aeruginosa isolate 101885 harboring GyrA Thr83Ile mutant assessed as rifampicin MIC50 incubated for 18 hrs by broth microdilution method (reference value: 8 microg/ml); details: isolate 101885, 18 h
Pseudomonas aeruginosa [3] = experiment: Potentiation of minocycline-induced antimicrobial activity against MDR/XDR Pseudomonas aeruginosa isolate PA264-104354 harboring GyrA Thr83Ile mutant assessed as minocycline MIC50 incubated for 18 hrs by broth microdilution method (reference value: 16 microg/ml); details: isolate PA264-104354, 18 h
Acinetobacter baumannii [4] = experiment: Synergistic antibacterial activity against multidrug-resistant Acinetobacter baumannii 110193 assessed as fractional inhibitory concentration index in presence of minocycline incubated for 18 hrs by broth dilution method
Pseudomonas aeruginosa [5] = experiment: Potentiation of minocycline-induced antimicrobial activity against MDR/XDR Pseudomonas aeruginosa isolate 101885 harboring GyrA Thr83Ile mutant assessed as minocycline MIC50 incubated for 18 hrs by broth microdilution method (reference value: 16 microg/ml); details: isolate 101885, 18 h
Pseudomonas aeruginosa [6] = experiment: Potentiation of minocycline-induced antibacterial activity against MDR/XDR Pseudomonas aeruginosa isolate 91433 devoid of GyrA T83I mutant assessed as fold reduction in minocycline MIC at 7.5 uM incubated for 18 hrs by broth microdilution method
Acinetobacter baumannii [7] = experiment: Potentiation of rifampicin-induced antibacterial activity against multidrug-resistant Acinetobacter baumannii 110193 assessed as fold reduction in rifampicin MIC at 7.5 uM incubated for 18 hrs by broth dilution method
Outline: (§1)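 CLSI broth microdilution. Overnight cultures were set to 0.5 McFarland in saline, diluted 1:50 in Mueller-Hinton broth to a final 5 × 10^5 CFU/mL, and incubated 18 h at 37 °C against 2-fold antibiotic dilutions. A fixed adjuvant level was present throughout. MIC = lowest concentration with no visible turbidity, confirmed at 590 nm. Potentiation = fold drop in antibiotic MIC versus antibiotic alone.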

Pseudomonas aeruginosa [8] = experiment: Potentiation of ciprofloxacin-induced antibacterial activity against MDR/XDR Pseudomonas aeruginosa isolate PA262-101856 harboring GyrA T83I mutant assessed as fold reduction in ciprofloxacin MIC at 7.5 uM incubated for 18 hrs by broth microdilution method
Pseudomonas aeruginosa [9] = experiment: Potentiation of minocycline-induced antibacterial activity against MDR/XDR Pseudomonas aeruginosa isolate PA262-101856 harboring GyrA T83I mutant assessed as fold reduction in minocycline MIC at 7.5 uM incubated for 18 hrs by broth microdilution method
Enterobacter cloacae = experiment: Potentiation of rifampicin-induced antibacterial activity against Enterobacter cloacae 117029 assessed as fold reduction in rifampicin MIC at 7.5 uM incubated for 18 hrs by broth dilution method
Outline: (§2)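 Antibiotic MIC determined by CLSI broth microdilution (MHB, 5 × 10^5 CFU/mL, 18 h, 37 °C), once alone and once with a fixed concentration of the adjuvant. Potentiation is the ratio of the antibiotic MIC alone to its MIC in the presence of the adjuvant.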

Pseudomonas aeruginosa [10] = experiment: Potentiation of moxifloxacin-induced antibacterial activity against MDR/XDR Pseudomonas aeruginosa isolate 100036 harboring GyrA T83I mutant assessed as fold reduction in moxifloxacin MIC at 7.5 uM incubated for 18 hrs by broth microdilution method; outline: as §1
Pseudomonas aeruginosa [11] = experiment: Potentiation of minocycline-induced antibacterial activity against MDR/XDR Pseudomonas aeruginosa isolate 101243 devoid of GyrA T83I mutant assessed as fold reduction in minocycline MIC at 7.5 uM incubated for 18 hrs by broth microdilution method
Acinetobacter baumannii [12] = experiment: Synergistic antibacterial activity against multidrug-resistant Acinetobacter baumannii AB031 assessed as fractional inhibitory concentration index in presence of minocycline incubated for 18 hrs by broth dilution method
Pseudomonas aeruginosa [13] = experiment: Potentiation of minocycline-induced antibacterial activity against MDR/XDR Pseudomonas aeruginosa isolate 101885 harboring GyrA T83I mutant assessed as fold reduction in minocycline MIC at 9 uM incubated for 18 hrs by broth microdilution method
Pseudomonas aeruginosa [14] = experiment: Potentiation of moxifloxacin-induced antibacterial activity against wild type Pseudomonas aeruginosa PAO1 assessed as fold reduction in moxifloxacin MIC at 9 uM incubated for 18 hrs by broth microdilution method; outline: as §2
Pseudomonas aeruginosa [15] = experiment: Potentiation of ciprofloxacin-induced antibacterial activity against MDR/XDR Pseudomonas aeruginosa isolate 101885 harboring GyrA T83I mutant assessed as fold reduction in ciprofloxacin MIC at 9 uM incubated for 18 hrs by broth microdilution method
Pseudomonas aeruginosa [16] = experiment: Potentiation of ciprofloxacin-induced antibacterial activity against MDR/XDR Pseudomonas aeruginosa isolate 100036 harboring GyrA T83I mutant assessed as fold reduction in ciprofloxacin MIC at 9 uM incubated for 18 hrs by broth microdilution method
Acinetobacter baumannii [17] = experiment: Antimicrobial activity against multidrug-resistant Acinetobacter baumannii ATCC 17978 incubated for 18 hrs by broth dilution method; details: ATCC 17978, 18 h
Outline: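 Broth microdilution per CLSI: overnight cultures set to 0.5 McFarland in saline, diluted 1:50 in Mueller-Hinton broth to a final 5 × 10^5 CFU/mL, added to 2-fold serial dilutions, incubated 18 h at 37 °C; MIC is the lowest concentration without visible turbidity, confirmed at 590 nm.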

Pseudomonas aeruginosa [18] = experiment: Antimicrobial activity against XDR Pseudomonas aeruginosa isolate PA264 infected in Galleria mellonella larvae assessed as survival rate at 25 mg/kg co-administered with 25 mg/kg rifampicin at 2 hrs post-inoculation measured after 18 hrs relative to control
Outline: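 G. mellonella larvae were injected with ~5 CFU of P. aeruginosa PA264 (10 µL of 5 × 10^2 CFU/mL in PBS) and held 2 h at 37 °C. A single 10 µL injection followed: monotherapy or rifampicin + compound (25+25, 50+50 or 75+75 mg/kg), with PBS as control. Larvae kept at 37 °C were scored every 6 h to 24 h; dead = no response to touch. n = 30 (two runs of 15); Kaplan-Meier.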

Escherichia coli = experiment: Synergistic antibacterial activity against Escherichia coli 107115 assessed as fractional inhibitory concentration index in presence of minocycline incubated for 18 hrs by broth dilution method
Outline: (§3)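 Checkerboard titration of the adjuvant against the antibiotic, run under the CLSI microdilution conditions (MHB, 5 × 10^5 CFU/mL, 18 h, 37 °C). Each agent's FIC is its MIC in combination divided by its MIC alone; FICI is the sum of the two FICs. FICI ≤0.5 was read as synergy, >0.5–4.0 as no interaction, and >4.0 as antagonism.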

Klebsiella pneumoniae [19] = experiment: Synergistic antibacterial activity against Klebsiella pneumoniae 113254 assessed as fractional inhibitory concentration index in presence of rifampicin incubated for 18 hrs by broth dilution method; outline: as §3
Klebsiella pneumoniae [20] = experiment: Synergistic antibacterial activity against Klebsiella pneumoniae 113254 assessed as fractional inhibitory concentration index in presence of minocycline incubated for 18 hrs by broth dilution method; outline: as §3

Q: `COc1c(N2C[C@@H]3CCCN(CCCCCCCCCCCCO[C@@H]4[C@@H](O)[C@H](N)C[C@H](N)[C@H]4O[C@H]4O[C@H](CN)[C@@H](O)C[C@H]4N)[C@@H]3C2)c(F)cc2c(=O)c(C(=O)O)cn(C3CC3)c12.Cl.Cl.Cl.Cl.Cl` was tested. Which “fold change (FC)” value (Pseudomonas aeruginosa [1]) did it give?
A: 64

Q: And the MIC50 (Pseudomonas aeruginosa [2])?
A: 0.06 µg/mL

Q: What about the MIC50 (Pseudomonas aeruginosa [3]) of the same molecule?
A: 0.5 µg/mL

Q: What about the “fractional inhibitory concentration index (FICI)” value (Acinetobacter baumannii [4]) of the same molecule?
A: >1

Q: And the MIC50 (Pseudomonas aeruginosa [5])?
A: 0.5 µg/mL

Q: And the “fold change (FC)” value (Pseudomonas aeruginosa [6])?
A: 32

Q: What about the “fold change (FC)” value (Acinetobacter baumannii [7]) of the same molecule?
A: 32

Q: What about the “fold change (FC)” value (Pseudomonas aeruginosa [8]) of the same molecule?
A: 4

Q: And the “fold change (FC)” value (Pseudomonas aeruginosa [9])?
A: 32

Q: And the “fold change (FC)” value (Enterobacter cloacae)?
A: >=128

Q: What about the “fold change (FC)” value (Pseudomonas aeruginosa [10]) of the same molecule?
A: 16

Q: And the “fold change (FC)” value (Pseudomonas aeruginosa [11])?
A: 16

Q: What about the “fractional inhibitory concentration index (FICI)” value (Acinetobacter baumannii [12]) of the same molecule?
A: >1

Q: `Cl.Cl.Cl.Cl.Cl.Cl.NC[C@H]1O[C@H](O[C@H]2[C@H](OCCCCCCCCCCN3CCN(Cc4cccc5ccccc45)CC3)[C@@H](O)[C@H](N)C[C@@H]2N)[C@H](N)C[C@@H]1O` was tested. Which “fold change (FC)” value (Pseudomonas aeruginosa [13]) did it give?
A: 64

Q: What about the “fold change (FC)” value (Pseudomonas aeruginosa [14]) of the same molecule?
A: 32

Q: What about the “fold change (FC)” value (Pseudomonas aeruginosa [15]) of the same molecule?
A: 8

Q: And the “fold change (FC)” value (Pseudomonas aeruginosa [16])?
A: 8

Q: Which MIC (Acinetobacter baumannii [17]) does the source give for `Cl.Cl.Cl.Cl.Cl.NC[C@H]1O[C@H](O[C@H]2[C@H](OCCCCCCCCCCCCN3CCN(c4cc5c(cc4F)c(=O)c(C(=O)O)cn5C4CC4)CC3)[C@@H](O)[C@H](N)C[C@@H]2N)[C@H](N)C[C@@H]1O` here?
A: 128 µg/mL

Q: And the survival at 25 mg/kg (Pseudomonas aeruginosa [18])?
A: 33%

Q: And the “fractional inhibitory concentration index (FICI)” value (Escherichia coli)?
A: 0.133

Q: What about the “fractional inhibitory concentration index (FICI)” value (Klebsiella pneumoniae [19]) of the same molecule?
A: 0.047

Q: What about the “fractional inhibitory concentration index (FICI)” value (Klebsiella pneumoniae [20]) of the same molecule?
A: 0.504
